These results are taken from ChEMBL document CHEMBL1124009 (J Med Chem, 1988).

SMILES strings stand for the structures. Positions of bridges follow the written chain, without caps; N, C: chain ends. Non-standard residues stand in square brackets, D forms with d. Residues, ends and D or L forms follow the SMILES beside them. Tic = O=C(O)[C@@H]1Cc2ccccc2CN1; dTic = O=C(O)[C@H]1Cc2ccccc2CN1; Pen = CC(C)(S)[C@H](N)C(=O)O

For assay [1], the target named is Opioid receptors; mu & delta (Rattus norvegicus) (UniProt P33533+P33535). The experiment in a line: Ratio of selective binding affinity of mu receptor to that of delta opioid receptor. The format is protein assay.
Chain of Opioid receptors; mu & delta (Rattus norvegicus) (P33533 whole entry, looked up): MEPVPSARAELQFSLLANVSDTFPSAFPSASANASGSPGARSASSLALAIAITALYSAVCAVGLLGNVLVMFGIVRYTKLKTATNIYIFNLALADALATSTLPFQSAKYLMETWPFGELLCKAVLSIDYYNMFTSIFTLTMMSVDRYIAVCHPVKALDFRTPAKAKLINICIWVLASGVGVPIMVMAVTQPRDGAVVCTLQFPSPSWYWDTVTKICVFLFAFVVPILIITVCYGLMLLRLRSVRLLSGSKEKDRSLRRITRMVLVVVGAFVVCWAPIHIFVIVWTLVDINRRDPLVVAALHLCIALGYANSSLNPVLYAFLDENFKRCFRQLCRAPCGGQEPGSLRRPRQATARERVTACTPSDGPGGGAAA
Chain of Opioid receptors; mu & delta (Rattus norvegicus) (P33535 whole entry, looked up): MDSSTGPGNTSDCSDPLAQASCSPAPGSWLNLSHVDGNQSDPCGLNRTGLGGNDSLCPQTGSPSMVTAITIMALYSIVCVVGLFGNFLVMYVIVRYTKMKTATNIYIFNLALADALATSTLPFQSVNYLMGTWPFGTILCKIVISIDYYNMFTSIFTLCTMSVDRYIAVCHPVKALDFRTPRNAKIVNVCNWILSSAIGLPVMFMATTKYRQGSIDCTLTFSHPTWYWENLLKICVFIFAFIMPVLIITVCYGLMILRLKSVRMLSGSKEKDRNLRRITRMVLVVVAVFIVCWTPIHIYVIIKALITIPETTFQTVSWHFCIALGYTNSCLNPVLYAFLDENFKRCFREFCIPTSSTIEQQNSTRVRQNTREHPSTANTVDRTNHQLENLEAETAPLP
Assay [2] can be described thus: Ratio of selective binding affinity of mu receptor to that of somatostatin receptor.
Assay [3] addresses Delta-type opioid receptor (Rattus norvegicus, UniProt P33533). The experiment in a line: Binding affinity in competition with [3H]- DPDPE in Opioid receptor delta 1 binding to rat brain membrane. The procedure, abridged:
(§1)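 Brains (minus cerebellum) of male Sprague–Dawley rats (200–250 g) were homogenized, preincubated 30 min at 25 °C and centrifuged twice at 43000g. Homogenate at 0.5% final was incubated with 0.5 nM [3H]CTOP (μ) or 1.0 nM [3H]DPDPE (δ) in 50 mM Tris-HCl pH 7.4 with 5 mM MgCl2, BSA 1 mg/mL and 100 μM PMSF, 120 min at 25 °C, in duplicate. Nonspecific binding was taken with 1 μM naloxone; bound label was filtered and scintillation counted; curves were fit by nonlinear least squares.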

Assay [4] has as its target Mu-type opioid receptor (Rattus norvegicus, UniProt P33535). The experiment in a line: Binding affinity in competition with [3H]- CTOP in Opioid receptor mu 1 binding to rat brain membrane. The procedure, abridged:
as §1

The species entered for assay [5] is Cavia porcellus. The experiment in a line: Negative logarithm of antagonist concentration that requires doubling of agonist concentration to induce original agonist response. To be noted: read-out: pA2 (converted).
The target of assay [6] is Somatostatin receptor. The experiment in a line: Binding affinity in competition with [125I]- CGP-23996 in somatostatin receptor binding to rat brain membrane. The procedure, abridged: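 Rat whole-brain membranes (adult male Sprague–Dawley) at 1.0% final tissue were incubated with 0.2 nM [125I]CGP 23,996 and analogues at 100–0.3 μM. Buffer was 50 mM Tris pH 7.4 with 2.0 mg/mL BSA, 20 μg/mL bacitracin and 5 mM MgCl2. Incubation ran 1 h at 37 °C and ended by rapid filtration through BSA-soaked GF/B filters.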

Chain of Mu-type opioid receptor (P33535 whole entry): as the sequence (P33535 whole entry, looked up) above
Chain of Delta-type opioid receptor (P33533 whole entry): as the sequence (P33533 whole entry, looked up) above

On to `C[C@@H](O)[C@@H]1NC(=O)[C@H](CCCCN)NC(=O)C(Cc2c[nH]c3ccccc23)NC(=O)[C@H](Cc2ccc(O)cc2)NC(=O)[C@@H](NC(=O)[C@H]2Cc3ccccc3CN2)CSSC(C)(C)[C@@H](C(=O)N[C@@H](CO)C(N)=O)NC1=O` (stereo in doubt), for which the Ratio is 491 in assay [1] and 192 in assay [2].
In the same order, the values of `C[C@@H](O)[C@@H]1NC(=O)[C@H](CCCCN)NC(=O)C(Cc2c[nH]c3ccccc23)NC(=O)[C@H](Cc2ccc(O)cc2)NC(=O)[C@@H](NC(=O)[C@H](N)Cc2ccccc2)CSSC(C)(C)[C@@H](C(=O)N[C@@H](CC(N)=O)C(N)=O)NC1=O` (stereo in doubt) are more than 77 and 6.3.
On to `CC(C)[C@H](NC(=O)[C@H]1NC(=O)[C@H]([C@@H](C)O)NC(=O)[C@H](CCCCN)NC(=O)[C@@H](Cc2c[nH]c3ccccc23)NC(=O)[C@H](Cc2ccc(O)cc2)NC(=O)[C@@H](NC(=O)[C@H]2Cc3ccccc3CN2)CSSC1(C)C)C(N)=O`, for which the IC50 came out at 2120 nM in assay [3] and 46 nM in assay [4]. The Kb in assay [5] was 257 nM.
Turning to `C[C@@H](O)[C@H](NC(=O)[C@H]1NC(=O)[C@H]([C@@H](C)O)NC(=O)[C@H](CCCCN)NC(=O)C(Cc2c[nH]c3ccccc23)NC(=O)[C@@H](Cc2ccc(O)cc2)NC(=O)[C@@H](NC(=O)[C@H]2Cc3ccccc3CN2)CSSC1(C)C)C(N)=O` (stereo in doubt) [listing 1 of 2 here], the Ratio was determined as 7770 in assay [1] and 791 in assay [2].
Regarding `C[C@@H](O)[C@@H]1NC(=O)[C@H](CCCCN)NC(=O)C(Cc2c[nH]c3ccccc23)NC(=O)[C@H](Cc2ccc(O)cc2)NC(=O)[C@@H](NC(=O)[C@H](N)Cc2ccccc2)CSSC(C)(C)[C@@H](C(=O)N[C@@H](CO)C(N)=O)NC1=O` (stereo in doubt) [listing 1 of 2 here], the IC50 in assay [3] is more than 10000 nM; in assay [4], 20 nM. Besides, the Kb in assay [5] is 575 nM.
Consider `C[C@@H](O)[C@@H]1NC(=O)[C@H](CCCCN)NC(=O)C(Cc2c[nH]c3ccccc23)NC(=O)[C@H](Cc2ccc(O)cc2)NC(=O)[C@@H](NC(=O)[C@H](N)Cc2ccccc2)CSSC(C)(C)[C@@H](C(=O)N[C@@H](CC(=O)O)C(N)=O)NC1=O` (stereo in doubt), for which the Ratio is more than 2.9 in assay [1] and 2.4 in assay [2].
As to `C[C@@H](O)[C@@H]1NC(=O)[C@H](CCCCN)NC(=O)C(Cc2c[nH]c3ccccc23)NC(=O)[C@H](Cc2ccc(O)cc2)NC(=O)[C@@H](NC(=O)[C@H](N)Cc2ccccc2)CSSC(C)(C)[C@@H](C(=O)N[C@@H](CO)C(N)=O)NC1=O` (stereo in doubt) [listing 2 of 2 here], the values for the Ratio in assay [1] and in assay [2] were more than 490 and 94, respectively.
For `C[C@@H](O)[C@H](NC(=O)[C@H]1NC(=O)[C@H]([C@@H](C)O)NC(=O)[C@H](CCCN=C(N)N)NC(=O)[C@H](Cc2c[nH]c3ccccc23)NC(=O)[C@H](Cc2ccc(O)cc2)NC(=O)[C@@H](NC(=O)[C@@H]2Cc3ccccc3CN2)CSSC1(C)C)C(N)=O` (H-[Tic]CYWRT[Pen]T-NH2; disulfide 2-7), the half-inhibitory concentration (IC50) in assay [6] stood at 34336 nM. Moreover, the Ratio in assay [1] worked out at 1060; in assay [2], 28600.
On the same counts, the results for `C[C@@H](O)[C@H](NC(=O)[C@H]1NC(=O)[C@H](CC(N)=O)NC(=O)[C@H](Cc2ccccc2)NC(=O)[C@@H](NC(=O)[C@@H](N)Cc2ccc(O)cc2)CSSC1(C)C)C(N)=O` are “>= 10000 nM”, more than 1.3 and more than 1.3.
In the same order, the values of `CC(C)[C@H](NC(=O)[C@H]1NC(=O)[C@H]([C@@H](C)O)NC(=O)[C@H](CCCCN)NC(=O)[C@H](Cc2c[nH]c3ccccc23)NC(=O)[C@H](Cc2ccc(O)cc2)NC(=O)[C@@H](NC(=O)[C@H]2Cc3ccccc3CN2)CSSC1(C)C)C(N)=O` are 1992 nM, 46 and 43.
As to `C[C@@H](O)[C@H](NC(=O)[C@H]1NC(=O)[C@H]([C@@H](C)O)NC(=O)[C@H](CCCN)NC(=O)[C@@H](Cc2c[nH]c3ccccc23)NC(=O)[C@H](Cc2ccc(O)cc2)NC(=O)[C@@H](NC(=O)[C@H]2Cc3ccccc3CN2)CSSC1(C)C)C(N)=O`, the IC50 in assay [3] is 16000 nM; in assay [4] it was 1.4 nM. In assay [5], the Kb was 41.7 nM.
On to `C[C@@H](O)[C@H](NC(=O)[C@H]1NC(=O)[C@H]([C@@H](C)O)NC(=O)[C@H](CCCCN)NC(=O)[C@@H](Cc2c[nH]c3ccccc23)NC(=O)[C@H](Cc2ccc(O)cc2)NC(=O)[C@@H](NC(=O)[C@H](N)Cc2ccccc2)CSSC1(C)C)C(N)=O`, for which the 50% inhibitory concentration (IC50) in assay [3] amounted to 1150 nM. Also, the Kb in assay [5] is 79.4 nM.
As for `C[C@@H](O)[C@H](NC(=O)[C@H]1NC(=O)[C@H](CCCCN)NC(=O)C(Cc2c[nH]c3ccccc23)NC(=O)[C@@H](Cc2ccc(O)cc2)NC(=O)[C@@H](NC(=O)[C@H]2Cc3ccccc3CN2)CSSC1(C)C)C(N)=O` (stereo in doubt) [listing 1 of 2 here], the Ratio is more than 1 in assay [1] and 1.5 in assay [2].
In the same order, the values of `C[C@@H](O)[C@H](NC(=O)[C@H]1NC(=O)[C@H]([C@@H](C)O)NC(=O)[C@H](CCCN)NC(=O)C(Cc2c[nH]c3ccccc23)NC(=O)[C@@H](Cc2ccc(O)cc2)NC(=O)[C@@H](NC(=O)[C@H]2Cc3ccccc3CN2C(=O)CN)CSSC1(C)C)C(N)=O` (stereo in doubt) are 19 and 70.
On to `C[C@@H](O)[C@H](NC(=O)[C@H]1NC(=O)[C@H]([C@@H](C)O)NC(=O)[C@H](CCCN=C(N)N)NC(=O)[C@@H](Cc2c[nH]c3ccccc23)NC(=O)[C@H](Cc2ccc(O)cc2)NC(=O)[C@@H](NC(=O)[C@H]2Cc3ccccc3CN2)CSSC1(C)C)C(N)=O` (H-[dTic]CY[dW]RT[Pen]T-NH2; disulfide 2-7), for which the IC50 turned out to be 1270 nM in assay [3] and 1.2 nM in assay [4]. Further, in assay [5], the Kb is 2.04 nM.
Take `CN[C@H](Cc1ccccc1)C(=O)N[C@H]1CSSC(C)(C)[C@@H](C(=O)N[C@H](C(N)=O)[C@@H](C)O)NC(=O)[C@H]([C@@H](C)O)NC(=O)[C@H](CCCN)NC(=O)C(Cc2c[nH]c3ccccc23)NC(=O)[C@H](Cc2ccc(O)cc2)NC1=O` (stereo in doubt): the results for the Ratio in assay [1] and in assay [2] were more than 35 and 28, respectively.
The compound `C[C@@H](O)[C@H](NC(=O)[C@H]1NC(=O)[C@H]([C@@H](C)O)NC(=O)[C@H](CCCCN)NC(=O)[C@H](Cc2c[nH]c3ccccc23)NC(=O)[C@H](Cc2ccc(O)cc2)NC(=O)[C@@H](NC(=O)[C@@H](N)Cc2ccccc2)CSSC1(C)C)C(N)=O` showed an IC50 in assay [6] of 1462 nM. Also, the Ratio in assay [1] was determined as 312; in assay [2] it was 395.
For `C[C@@H](O)[C@H](NC(=O)[C@H]1NC(=O)[C@H]([C@@H](C)O)NC(=O)[C@H](CCCCN)NC(=O)C(Cc2c[nH]c3ccccc23)NC(=O)[C@@H](Cc2ccc(O)cc2)NC(=O)[C@@H](NC(=O)[C@H]2Cc3ccccc3CN2)CSSC1(C)C)C(N)=O` (stereo in doubt) [listing 2 of 2 here], the half-inhibitory concentration (IC50) in assay [3] was 9320 nM; in assay [4], 1.2 nM. Also, the Kb in assay [5] was 7.94 nM.
Consider `C[C@@H](O)[C@@H]1NC(=O)[C@H](CCCCN)NC(=O)C(Cc2c[nH]c3ccccc23)NC(=O)[C@H](Cc2ccc(O)cc2)NC(=O)[C@@H](NC(=O)[C@H](N)Cc2ccccc2)CSSC(C)(C)[C@@H](C(N)=O)NC1=O` (stereo in doubt), for which the Ratio is more than 87 in assay [1] and 17 in assay [2].
On the same counts, the results for `C[C@@H](O)[C@@H]1NC(=O)[C@H](CCCN)NC(=O)C(Cc2c[nH]c3ccccc23)NC(=O)[C@H](Cc2ccc(O)cc2)NC(=O)[C@@H](NC(=O)[C@H](N)Cc2ccccc2)CSSC(C)(C)[C@@H](C(N)=O)NC1=O` (stereo in doubt) [listing 1 of 2 here] are more than 53 and 253.
On to `C[C@@H](O)[C@H](NC(=O)[C@H]1NC(=O)[C@H](CCCCN)NC(=O)C(Cc2c[nH]c3ccccc23)NC(=O)[C@@H](Cc2ccc(O)cc2)NC(=O)[C@@H](NC(=O)[C@H]2Cc3ccccc3CN2)CSSC1(C)C)C(N)=O` (stereo in doubt) [listing 2 of 2 here], for which the IC50 was more than 10000 nM in assay [3] and 9410 nM in assay [4].
`C[C@@H](O)[C@H](NC(=O)[C@H]1NC(=O)[C@H]([C@@H](C)O)NC(=O)[C@H](CCCN=C(N)N)NC(=O)[C@@H](Cc2c[nH]c3ccccc23)NC(=O)[C@H](Cc2ccc(O)cc2)NC(=O)[C@@H](NC(=O)[C@H](N)Cc2ccccc2)CSSC1(C)C)C(N)=O`: the IC50 in assay [3] turned out to be 5310 nM; in assay [4], 2.1 nM.
On the same counts, the results for `C[C@@H](O)[C@H](NC(=O)[C@H]1NC(=O)[C@H]([C@@H](C)O)NC(=O)[C@H](CCCCN)NC(=O)C(Cc2c[nH]c3ccccc23)NC(=O)[C@H](Cc2ccc(O)cc2)NC(=O)[C@@H](NC(=O)C(N)Cc2c[nH]c3ccccc23)CSSC1(C)C)C(N)=O` (stereo in doubt) are more than 10000 nM and 6.3 nM.
In the same order, the values of `C[C@@H](O)[C@@H]1NC(=O)[C@H](CCCN)NC(=O)C(Cc2c[nH]c3ccccc23)NC(=O)[C@H](Cc2ccc(O)cc2)NC(=O)[C@@H](NC(=O)[C@H](N)Cc2ccccc2)CSSC(C)(C)[C@@H](C(N)=O)NC1=O` (stereo in doubt) [listing 2 of 2 here] are more than 10000 nM and 187 nM.
